Measurements published in ChEMBL document CHEMBL1122216, “2-(Aminomethyl)phenols, a new class of saluretic agents. 6. Effects of N,O-spiroannulation and subsequent quaternization” (1983).

Legend:
Rattus norvegicus [1] = assay: Antihypertensive activity after po administration of 5 mg/kg dose in spontaneously hypertensive(SH) rats; score is for average value of two animals; format: functional
How it was run: (§1)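 Spontaneously hypertensive rats were scored by the maximum fall in blood pressure: 0, <20 mm; 1, <30 mm; 2, <40 mm; 3, >40 mm Hg.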

Rattus norvegicus [2] = assay: Antihypertensive activity after administration of 20 mg/kg dose in spontaneously hypertensive(SH) rats; score is for average value of four animals; format: functional; how it was run: as §1
Rattus norvegicus [3] = assay: Saluretic property after administration in rats; format: functional
How it was run: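 Rats were housed three per cage, with three cages per dose. Sodium excreted over the first 5 h was scored from the geometric mean: 0, <2 mequiv; ±, >2; 1, <8; 2, <15; 3, <25; 4, <35; 5, <45; 6, <55 mequiv.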

Canis familiaris [4] = assay: Saluretic property in an anesthetized dog after 5 mg/kg administration; format: functional, Canis lupus familiaris
Rattus norvegicus [5] = assay: Antihypertensive activity after po administration of 40 mg/kg dose in spontaneously hypertensive(SH) rats; score is for average value of two animals; format: functional; how it was run: as §1
Rattus norvegicus [6] = assay: Antihypertensive activity after administration of 20 mg/kg dose in spontaneously hypertensive(SH) rats; score is for average value of two animals; format: functional; how it was run: as §1
Rattus norvegicus [7] = assay: Antihypertensive activity after intraperitoneal administration of 20 mg/kg dose in spontaneously hypertensive(SH) rats; score is for average value of two animals; format: functional; how it was run: as §1
Rattus norvegicus [8] = assay: Antihypertensive activity after po administration of 40 mg/kg dose in spontaneously hypertensive(SH) rats; score is for average value of four animals; format: functional; how it was run: as §1
Rattus norvegicus [9] = assay: Antihypertensive activity after administration of 5 mg/kg dose in spontaneously hypertensive(SH) rats; score is for average value of four animals; format: functional; how it was run: as §1
Canis familiaris [10] = assay: Saluretic property in an average of two anesthetized dog after 5 mg/kg po administration; format: functional, Canis lupus familiaris
Rattus norvegicus [11] = assay: Antihypertensive activity after po administration of 1.25 mg/kg dose in spontaneously hypertensive(SH) rats; Score is for average value of six animals; format: functional; how it was run: as §1
Rattus norvegicus [12] = assay: Antihypertensive activity after po administration of 0.08 mg/kg dose in spontaneously hypertensive(SH) rats; Score is for average value of six animals; format: functional; how it was run: as §1
Rattus norvegicus [13] = assay: Antihypertensive activity after po administration of 5 mg/kg dose in spontaneously hypertensive(SH) rats; Score is for average value of six animals; format: functional; how it was run: as §1
Rattus norvegicus [14] = assay: Antihypertensive activity after po administration of 0.31 mg/kg dose in spontaneously hypertensive(SH) rats; Score is for average value of six animals; format: functional; how it was run: as §1
Canis familiaris [15] = assay: Saluretic property in a anesthetized dog after 5 mg/kg oral administration; format: functional, Canis lupus familiaris
Rattus norvegicus [16] = assay: Antihypertensive activity after oral administration of 0.31 mg/kg dose in spontaneously hypertensive(SH) rats; format: functional; how it was run: as §1
Rattus norvegicus [17] = assay: Antihypertensive activity after oral administration of 5 mg/kg dose in spontaneously hypertensive(SH) rats; format: functional; how it was run: as §1
Rattus norvegicus [18] = assay: Antihypertensive activity after intraperitoneal administration of 20 mg/kg dose in spontaneously hypertensive(SH) rats; format: functional; how it was run: as §1
Rattus norvegicus [19] = assay: Antihypertensive activity after po administration of 20 mg/kg dose in spontaneously hypertensive(SH) rats; score is for average value of six animals; format: functional; how it was run: as §1
Rattus norvegicus [20] = assay: Antihypertensive activity after oral administration of 20 mg/kg dose in spontaneously hypertensive(SH) rats; format: functional; how it was run: as §1
Rattus norvegicus [21] = assay: Antihypertensive activity after po administration of 0.08 mg/kg dose in spontaneously hypertensive(SH) rats; score is for average value of four animals; format: functional; how it was run: as §1
Rattus norvegicus [22] = assay: Antihypertensive activity after po administration of 0.31 mg/kg dose in spontaneously hypertensive(SH) rats; score is for average value of four animals; format: functional; how it was run: as §1
Canis familiaris [23] = assay: Saluretic property in an anesthetized dog after 5 mg/kg po administration; score is for average of two animals; format: functional, Canis lupus familiaris
Rattus norvegicus [24] = assay: Antihypertensive activity after po administration of 20 mg/kg dose in spontaneously hypertensive(SH) rats; Score is for average value of two animals; format: functional; how it was run: as §1
Rattus norvegicus [25] = assay: Antihypertensive activity after po administration of 5 mg/kg dose in spontaneously hypertensive(SH) rats; Score is for average value of two animals; format: functional; how it was run: as §1

## CC1(C)CC(C)(C)CC2(C1)NCc1cc(C(C)(C)C)cc(I)c1O2
Rattus norvegicus [1]
  Antihypertensive score: 0
Rattus norvegicus [2]
  Antihypertensive score: 1
Rattus norvegicus [3]
  Saluretic score: 4

## CC(C)(C)c1cc(Cl)c(O)c(CN)c1.Cl
Canis familiaris [4]
  Saluretic score: 4
Rattus norvegicus [5]
  Antihypertensive score: 2
Rattus norvegicus [6]
  Antihypertensive score: 0
Rattus norvegicus [3]
  Saluretic score: 6

## CC(C)(C)c1cc(Cl)c2c(c1)C[N+](C)(C)C1(CCCCC1)O2.[I-]
Rattus norvegicus [7]
  Antihypertensive score: 0.5
Rattus norvegicus [6]
  Antihypertensive score: 0
Rattus norvegicus [3]
  Saluretic score: 0

## CC(C)(C)c1cc(I)c2c(c1)CNC1(CCCCC1)O2
Canis familiaris [4]
  Saluretic score: 5
Rattus norvegicus [2]
  Antihypertensive score: 0
Rattus norvegicus [3]
  Saluretic score: 5
Rattus norvegicus [8]
  Antihypertensive score: 1

## CC(C)(C)c1cc(I)c2c(c1)CNC1(CCCCCCCCCCC1)O2
Rattus norvegicus [9]
  Antihypertensive score: 0
Canis familiaris [10]
  Saluretic score: 2
Rattus norvegicus [2]
  Antihypertensive score: 1
Rattus norvegicus [3]
  Saluretic score: 4

## CN1CCC2(CC1)NCc1cc(C(C)(C)C)cc(I)c1O2
Canis familiaris [4]
  Saluretic score: 5
Rattus norvegicus [7]
  Antihypertensive score: 2
Rattus norvegicus [2]
  Antihypertensive score: 1
Rattus norvegicus [3]
  Saluretic score: 4

## CC(C)(C)c1cc(I)c2c(c1)C[N+](C)(C)C(C)(C)O2.[I-]
Rattus norvegicus [7]
  Antihypertensive score: 0

## CC(C)(C)c1cc(I)c(O)c(CN)c1.Cl
Canis familiaris [4]
  Saluretic score: 6
Rattus norvegicus [11]
  Antihypertensive score: 2
Rattus norvegicus [12]
  Antihypertensive score: 0
Rattus norvegicus [13]
  Antihypertensive score: 3
Rattus norvegicus [14]
  Antihypertensive score: 1
Rattus norvegicus [3]
  Saluretic score: 6

## CC(=O)Oc1cc(C(C)(C)C)cc2c1OC1(CCCCC1)[N+](C)(C)C2.[I-]
Canis familiaris [15]
  Saluretic score: 0
Rattus norvegicus [16]
  Antihypertensive score: 1
Rattus norvegicus [3]
  Saluretic score: 0
Rattus norvegicus [17]
  Antihypertensive score: 2

## CC(C)(C)c1cc(I)c2c(c1)CN(CN1COc3c(I)cc(C(C)(C)C)cc3C1)CO2
Rattus norvegicus [18]
  Antihypertensive score: 0

## CC(C)(C)c1cc(I)c2c(c1)CNC1(O2)C2CC3CC(C2)CC1C3 (stereo unspecified)
Rattus norvegicus [9]
  Antihypertensive score: 0
Canis familiaris [4]
  Saluretic score: 0
Rattus norvegicus [6]
  Antihypertensive score: 2
Rattus norvegicus [3]
  Saluretic score: 3

## CC(C)(C)c1cc(I)c2c(c1)C[N+](C)(C)C1(CCCC1)O2.[I-]
Rattus norvegicus [7]
  Antihypertensive score: 3
Rattus norvegicus [6]
  Antihypertensive score: 0

## CC(C)(C)c1cc(I)c2c(c1)CNC1(O2)C2CC3C(C2)C31 (stereo unspecified)
Rattus norvegicus [9]
  Antihypertensive score: 1
Canis familiaris [4]
  Saluretic score: 5
Rattus norvegicus [19]
  Antihypertensive score: 2
Rattus norvegicus [3]
  Saluretic score: 5

## CC(C)(C)c1cc(I)c2c(c1)C[N+](C)(C)C1(CCC(C(C)(C)C)CC1)O2.[I-] (stereo unspecified)
Canis familiaris [15]
  Saluretic score: 0
Rattus norvegicus [20]
  Antihypertensive score: 0
Rattus norvegicus [18]
  Antihypertensive score: 2
Rattus norvegicus [3]
  Saluretic score: 0

## CC(C)(C)c1cc(I)c2c(c1)CNC1(CCC3(CC1)NCc1cc(C(C)(C)C)cc(I)c1O3)O2 (stereo unspecified)
Rattus norvegicus [20]
  Antihypertensive score: 2
Rattus norvegicus [3]
  Saluretic score: 2
Rattus norvegicus [17]
  Antihypertensive score: 0

## CC(C)(C)c1cc(I)c2c(c1)C[N+](C)(C)C1(CCCCC1)O2.[I-]
Rattus norvegicus [9]
  Antihypertensive score: 2
Rattus norvegicus [21]
  Antihypertensive score: 0
Rattus norvegicus [22]
  Antihypertensive score: 2
Canis familiaris [4]
  Saluretic score: 0
Rattus norvegicus [3]
  Saluretic score: 0

## CC(C)(C)c1cc(I)c2c(c1)CNC1(CCSCC1)O2
Rattus norvegicus [1]
  Antihypertensive score: 0
Canis familiaris [23]
  Saluretic score: 2
Rattus norvegicus [6]
  Antihypertensive score: 2
Rattus norvegicus [3]
  Saluretic score: 4

## CC(C)(C)c1cc(I)c2c(c1)C[N+](C)(C)CO2.[I-]
Rattus norvegicus [1]
  Antihypertensive score: 0
Rattus norvegicus [7]
  Antihypertensive score: 2
Rattus norvegicus [3]
  Saluretic score: 0

## CN1CCC2(CC1)NCc1cc(C(C)(C)C)cc(Cl)c1O2
Canis familiaris [4]
  Saluretic score: 5
Rattus norvegicus [2]
  Antihypertensive score: 0
Rattus norvegicus [3]
  Saluretic score: 3

## CC(C)(C)c1cc(I)c2c(c1)CNC1(CCC(C(=O)O)CC1)O2 (stereo unspecified)
Rattus norvegicus [9]
  Antihypertensive score: 2
Canis familiaris [4]
  Saluretic score: 5
Rattus norvegicus [6]
  Antihypertensive score: 2
Rattus norvegicus [3]
  Saluretic score: 4

## CC(=O)N1CCC2(CC1)NCc1cc(C(C)(C)C)cc(I)c1O2
Canis familiaris [4]
  Saluretic score: 4
Rattus norvegicus [7]
  Antihypertensive score: 0

## CC(C)(C)c1cc(I)c2c(c1)C[N+](C)(C)C1(CCNCC1)O2.[Cl-]
Canis familiaris [4]
  Saluretic score: 0
Rattus norvegicus [7]
  Antihypertensive score: 0
Rattus norvegicus [6]
  Antihypertensive score: 0
Rattus norvegicus [3]
  Saluretic score: 0

## CC(C)(C)c1cc(Cl)c2c(c1)CNC1(CCCCC1)O2
Canis familiaris [4]
  Saluretic score: 5
Rattus norvegicus [7]
  Antihypertensive score: 0
Rattus norvegicus [3]
  Saluretic score: 3

## CC1CCC2(CC1)Oc1c(I)cc(C(C)(C)C)cc1C[N+]2(C)C.[I-] (stereo unspecified)
Rattus norvegicus [6]
  Antihypertensive score: 0

## CC(=O)N1CCC2(CC1)Oc1c(I)cc(C(C)(C)C)cc1C[N+]2(C)C.[I-]
Rattus norvegicus [24]
  Antihypertensive score: 2
Canis familiaris [4]
  Saluretic score: 0
Rattus norvegicus [25]
  Antihypertensive score: 0
Rattus norvegicus [3]
  Saluretic score: 0

## CC(C)(C)c1cc(I)c2c(c1)CNC1(CCN(CCc3ccccc3)CC1)O2
Rattus norvegicus [9]
  Antihypertensive score: 0
Canis familiaris [4]
  Saluretic score: 5
Rattus norvegicus [19]
  Antihypertensive score: 1
Rattus norvegicus [3]
  Saluretic score: 4

## CC(C)(C)c1cc(I)c2c(c1)CNC1(CCC(C(C)(C)C)CC1)O2 (stereo unspecified)
Canis familiaris [15]
  Saluretic score: 5
Rattus norvegicus [18]
  Antihypertensive score: 0
Rattus norvegicus [3]
  Saluretic score: 4
